Measurements taken from ChEMBL document CHEMBL1154087, “Novel orally active NPY Y5 receptor antagonists: Synthesis and structure-activity relationship of spiroindoline class compounds” (Bioorg Med Chem, 2009).
Active and inactive are the calls of the source. The rule behind the calls is not given here.

How the values were obtained:
[1] = biological target: T1, Neuropeptide Y receptor type 5 (Homo sapiens, UniProt Q15761); assay: Binding affinity to human neuropeptide Y5 receptor
T1 sequence (Q15761 whole entry): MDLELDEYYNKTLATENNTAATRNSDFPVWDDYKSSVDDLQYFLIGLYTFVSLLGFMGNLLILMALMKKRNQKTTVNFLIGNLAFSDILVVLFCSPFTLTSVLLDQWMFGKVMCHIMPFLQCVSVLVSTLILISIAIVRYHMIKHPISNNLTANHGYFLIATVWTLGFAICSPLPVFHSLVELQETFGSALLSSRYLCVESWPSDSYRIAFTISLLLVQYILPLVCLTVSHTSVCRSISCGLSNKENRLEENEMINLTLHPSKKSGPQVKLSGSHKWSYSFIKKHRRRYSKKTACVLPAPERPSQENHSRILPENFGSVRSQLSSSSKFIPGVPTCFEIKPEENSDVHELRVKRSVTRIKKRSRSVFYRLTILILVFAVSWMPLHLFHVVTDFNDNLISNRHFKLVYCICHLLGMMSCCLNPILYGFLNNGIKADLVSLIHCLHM

[2] = Ratio of drug level in brain to plasma in Sprague-Dawley rat at 3 mg/kg, iv after 10 mins; type: ADME, organism-based; design: dose 3 mg/kg, route intravenous
How it was run: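 Rats (n = 2) dosed iv at 3 mpk. Brain and plasma concentrations taken 10 min after dosing, and brain penetration expressed as the brain/plasma ratio.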

[3] = tested on: Rattus norvegicus; assay: Suppression of Y5 agonist bovine pancreatic peptide-induced food intake in po dosed Sprague-Dawley rat assessed as minimum effective dose treated 1 hr before peptide administration measured after 2 hrs; type: functional
How it was run: (§1)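 bPP (5 µg) given ICV to SD rats in 10 µL of 10 mM PBS containing 0.05% BSA. Compound suspended in 0.5% methylcellulose in distilled water and given orally (5 mL/kg) 1 h before bPP. Cumulative food intake recorded over 0–2 h; n = 7 or more. MED is the lowest dose with a statistically significant reduction versus vehicle (P < 0.05 or P < 0.01).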

[4] = Oral bioavailability in Sprague-Dawley rat at 10 mg/kg; type: ADME, organism-based; settings: in vivo
How it was run: (§2)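 Sprague-Dawley rats (n = 2) given 3 mpk iv and 10 mpk po. Plasma sampled at 5 min, 1 h and 4 h after iv dosing and at 0.5 h, 1 h and 2 h after po dosing. F, CL_tot, AUC and other PK parameters calculated by the trapezoidal method.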

[5] = tested on: Rattus norvegicus; assay: Suppression of Y5 agonist bovine pancreatic peptide-induced food intake in Sprague-Dawley rat at 3 mg/kg, po treated 1 hr before peptide administration measured after 2 hrs; type: functional; how it was run: as §1
[6] = AUC in Sprague-Dawley rat at 10 mg/kg, po and 3 mg/kg, iv; type: ADME, organism-based; settings: plasma; how it was run: as §2
[7] = tested on: Mus musculus; assay: Reduction in cumulative food intake in diet-induced obese C57BL/6J mouse at 30 mg/kg, po after 13 days relative to control; type: functional; design: scale not given: the % may be the effect or the level left
[8] = tested on: Mus musculus; assay: Reduction in body weight in diet-induced obese C57BL/6J mouse at 30 mg/kg, po after 13 days; type: functional, organism-based; design: dose 30 mg/kg
[9] = species: Mus musculus; assay: Reduction in body weight in Y5 receptor knock-out diet-induced obese C57BL/6J mouse; type: functional, organism-based
[10] = tested on: Rattus norvegicus; assay: Suppression of Y5 agonist bovine pancreatic peptide-induced food intake in Sprague-Dawley rat at 10 mg/kg, po treated 1 hr before peptide administration measured after 2 hrs; type: functional; how it was run: as §1
[11] = Total clearance in Sprague-Dawley rat at 10 mg/kg, po and 3 mg/kg, iv; type: ADME, organism-based; settings: in vivo; how it was run: as §2
[12] = tested on: Brain; assay: Drug level in Sprague-Dawley rat brain at 10 mg/kg, po after 2 hrs; type: ADME, organism-based; design: dose 10 mg/kg, route oral; settings: in vivo
How it was run: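 SD rats dosed orally at 10 mg/kg. Brain concentration measured 2 h after dosing and expressed as nmol/g.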

[13] = tested on: Rattus norvegicus; assay: Suppression of Y5 agonist bovine pancreatic peptide-induced food intake in Sprague-Dawley rat at 1 mg/kg, po treated 1 hr before peptide administration measured after 2 hrs; type: functional; how it was run: as §1
[14] = Tmax in Sprague-Dawley rat at 10 mg/kg, po and 3 mg/kg, iv; type: ADME, organism-based; settings: in vivo; how it was run: as §2
[15] = Cmax in Sprague-Dawley rat at 10 mg/kg, po and 3 mg/kg, iv; type: ADME, organism-based; settings: in vivo; how it was run: as §2
[16] = Lipophilicity, calculated log D at pH 7.4
[17] = tested on: Mus musculus; assay: Reduction in body weight in diet-induced obese C57BL/6J mouse at 100 mg/kg, po; type: functional, organism-based; design: dose 100 mg/kg

IC50 [1] [nM]	Structure (SMILES)	MED [3] [mg/kg]	also measured
4.2	CS(=O)(=O)N1CC2(CCN(C(=O)Nc3ccc(-c4ccco4)cc3)CC2)c2ccccc21		
3	CCS(=O)(=O)N1CC2(CCN(C(=O)Nc3cn(-c4cccc(F)c4)cn3)CC2)c2ccccc21	30	Kp at 10 min [2]: 0.18; bioavailability [4]: 23%
3.9	CS(=O)(=O)N1CC2(CCN(C(=O)Nc3cn(-c4ccccc4F)cn3)CC2)c2ccccc21	> 30	
3.4	CCS(=O)(=O)N1CC2(CCN(C(=O)Nc3cn(-c4ccccc4)cn3)CC2)c2ccccc21	3	inhibition in vivo at 3 mg/kg [5]: 45%; AUC [6]: 58.9 µM·h; Activity [7]: 8.8%; Activity [8]: Active; Kp at 10 min [2]: 0.22; Activity [9]: inactive; inhibition in vivo at 10 mg/kg [10]: 57%; clearance [11]: 2.5 mL/min/kg; Activity [3]: Dose-dependent effect; Drug uptake [12]: 0.64 nmol/g; inhibition in vivo at 1 mg/kg [13]: 34%; bioavailability [4]: 37%
2.4	CS(=O)(=O)N1CC2(CCN(C(=O)Nc3ccc(-c4nccs4)cc3)CC2)c2ccccc21		
3.2	CS(=O)(=O)N1CC2(CCN(C(=O)Nc3ccc(-n4cccn4)cc3)CC2)c2ccccc21		
3.2	CCS(=O)(=O)N1CC2(CCN(C(=O)Nc3cn(-c4ccc(OC)cc4)cn3)CC2)c2ccccc21		
2.2	CS(=O)(=O)N1CC2(CCN(C(=O)Nc3ncc(-c4ccccc4)s3)CC2)c2ccccc21		
	CS(=O)(=O)N1CC2(CCN(C(=O)Nc3ccc(-c4ccccn4)cc3)CC2)c2ccccc21	> 100	AUC [6]: 1.8 µM·h; Tmax [14]: 0.25 h; Kp at 10 min [2]: 0.22; Cmax [15]: 0.6 µM; clearance [11]: 24.4 mL/min/kg
7.1	CS(=O)(=O)N1CC2(CCN(C(=O)Nc3ccc(Cl)cn3)CC2)c2ccccc21		
8.9	COc1cccc2sc(NC(=O)N3CCC4(CC3)CN(S(C)(=O)=O)c3ccccc34)nc12		
2.6	CS(=O)(=O)N1CC2(CCN(C(=O)Nc3ccc(Oc4ccccc4)cc3)CC2)c2ccccc21		
5.4	CS(=O)(=O)N1CC2(CCN(C(=O)Nc3cnc4ccccc4c3)CC2)c2ccccc21		
41	CS(=O)(=O)N1CC2(CCN(C(=O)Nc3ccc(-n4nccn4)cc3)CC2)c2ccccc21		
> 1000	CS(=O)(=O)N1CC2(CCN(C(=O)Nc3cccnc3)CC2)c2ccccc21		
2.8	CS(=O)(=O)N1CC2(CCN(C(=O)Nc3ccc(-c4cscn4)cc3)CC2)c2ccccc21		

IC50 [1] [nM]	Structure (SMILES)	MED [3] [mg/kg]	also measured
1.4	CS(=O)(=O)N1CC2(CCN(C(=O)Nc3cc(-c4ccccc4)n[nH]3)CC2)c2ccccc21	> 30	logD [16]: 3.08; Kp at 10 min [2]: 0.02; bioavailability [4]: 13%
1.8	CS(=O)(=O)N1CC2(CCN(C(=O)Nc3cn(-c4cccc(F)c4)cn3)CC2)c2ccccc21	> 30	
2	CCS(=O)(=O)N1CC2(CCN(C(=O)Nc3cn(-c4cccc(OC)c4)cn3)CC2)c2ccccc21	10	Kp at 10 min [2]: 0.11; bioavailability [4]: 50.1%
2.4	CS(=O)(=O)N1CC2(CCN(C(=O)Nc3cn(-c4ccccc4)cn3)CC2)c2ccccc21	> 30	logD [16]: 2.15; AUC [6]: 25.3 µM·h; Kp at 10 min [2]: 0.1; clearance [11]: 3.9 mL/min/kg; bioavailability [4]: 27%
5	CS(=O)(=O)N1CC2(CCN(C(=O)Nc3nc4cc(Cl)ccc4o3)CC2)c2ccccc21		
4.9	CCS(=O)(=O)N1CC2(CCN(C(=O)Nc3cn(-c4ccccc4OC)cn3)CC2)c2ccccc21	> 30	
	CS(=O)(=O)N1CC2(CCN(C(=O)Nc3ccc(-c4ccncc4)cc3)CC2)c2ccccc21	10	AUC [6]: 10.8 µM·h; Activity [17]: inactive; Tmax [14]: 1 h; Cmax [15]: 5.5 µM; clearance [11]: 17.8 mL/min/kg
6.1	CS(=O)(=O)N1CC2(CCN(C(=O)Nc3ccc4ccccc4n3)CC2)c2ccccc21		
4.1	CCS(=O)(=O)N1CC2(CCN(C(=O)Nc3cn(-c4ccc(F)cc4)cn3)CC2)c2ccccc21	> 30	
3.4	CS(=O)(=O)N1CC2(CCN(C(=O)Nc3nnc(-c4ccccc4)s3)CC2)c2ccccc21		
2.5	CS(=O)(=O)N1CC2(CCN(C(=O)Nc3ccc4ncccc4c3)CC2)c2ccccc21	> 30	logD [16]: 2.74; Kp at 10 min [2]: 0.03; bioavailability [4]: 24%
9	Cn1ccnc1-c1ccc(NC(=O)N2CCC3(CC2)CN(S(C)(=O)=O)c2ccccc23)cc1		
11	CS(=O)(=O)N1CC2(CCN(C(=O)Nc3ccc(Cl)nc3)CC2)c2ccccc21		
0.68	CS(=O)(=O)N1CC2(CCN(C(=O)Nc3ccc(C(=O)c4ccccc4)cc3)CC2)c2ccccc21		
	CS(=O)(=O)N1CC2(CCN(C(=O)Nc3ccc(-c4cccnc4)cc3)CC2)c2ccccc21	100	AUC [6]: 12.7 µM·h; Tmax [14]: 1 h; Cmax [15]: 4.7 µM; clearance [11]: 13.3 mL/min/kg
3.3	CCS(=O)(=O)N1CC2(CCN(C(=O)Nc3cn(-c4ccccc4F)cn3)CC2)c2ccccc21	3	Kp at 10 min [2]: 0.25; bioavailability [4]: 23%

Structure (SMILES)	IC50 [1] [nM]	MED [3] [mg/kg]	also measured
CC(=O)c1ccc(NC(=O)N2CCC3(CC2)CN(S(C)(=O)=O)c2ccccc23)cc1	2.7		
CS(=O)(=O)N1CC2(CCN(C(=O)Nc3cc(-c4ccccc4)no3)CC2)c2ccccc21	1.3	> 30	logD [16]: 2.53; Kp at 10 min [2]: 0.22; bioavailability [4]: 23%
